ChEMBL document CHEMBL2163288, “Design and characterization of a selenium-containing inhibitor of activated thrombin-activatable fibrinolysis inhibitor (TAFIa), a zinc-containing metalloprotease” (J Med Chem, 2012)
Calls of active or inactive are those of the source. The calls are words filed in the database; no cut-off is given here.

Columns and labels:
[1] = Inhibition of human carboxypeptidase N using Hip-Lys as substrate incubated for 10 mins prior to substrate addition measured after 30 mins by spectrophotometric analysis in presence of dithiothreitol
How it was run: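 Human plasma carboxypeptidase N at 50 U/L preincubated with compounds for 10 min at 37 °C. Then Hip-Lys (3.2 mM stock) in 0.1 M Tris pH 7.6 buffer with DTT, for 30 min at 37 °C. Stopped with PIPES/Tween 20, cyanuric acid colour, A405. IC50 from sigmoidal inhibition curves.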

Carboxypeptidase B2 [2] = target: T1, Carboxypeptidase B2 (Homo sapiens, UniProt Q96IY4); test: Inhibition of human activated TAFI using Hip-Arg as substrate incubated for 10 mins prior to substrate addition measured after 30 mins by spectrophotometric analysis
T1 sequence (Q96IY4 whole entry): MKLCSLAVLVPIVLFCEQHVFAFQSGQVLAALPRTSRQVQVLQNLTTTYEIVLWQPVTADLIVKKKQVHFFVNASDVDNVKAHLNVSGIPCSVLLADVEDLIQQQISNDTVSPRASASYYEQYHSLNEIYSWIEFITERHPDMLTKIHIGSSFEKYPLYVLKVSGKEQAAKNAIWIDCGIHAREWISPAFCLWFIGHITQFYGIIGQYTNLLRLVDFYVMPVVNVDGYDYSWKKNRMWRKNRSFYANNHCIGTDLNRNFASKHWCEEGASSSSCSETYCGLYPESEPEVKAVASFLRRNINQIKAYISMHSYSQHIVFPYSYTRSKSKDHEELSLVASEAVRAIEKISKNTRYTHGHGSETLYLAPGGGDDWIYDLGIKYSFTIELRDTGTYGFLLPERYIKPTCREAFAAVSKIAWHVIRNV
How it was run: (§1)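 TAFI purified from human plasma, pre-mixed with 300 ng/mL thrombomodulin (25 °C, 3 min), then activated with 3 U/mL thrombin (25 °C, 30 min). 20 U/L TAFIa preincubated with compounds for 10 min at 25 °C. Hip-Arg (3.2 mM stock) in 0.1 M Tris pH 7.6, with or without 10 μM DTT final, for 30 min at 25 °C. Stopped with PIPES/Tween 20, cyanuric acid colour read at A405. IC50 taken from sigmoidal curves.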

Carboxypeptidase B2 [3] = target: T1, Carboxypeptidase B2; test: Inhibition of human activated TAFI using Hip-Arg as substrate incubated for 10 mins prior to substrate addition measured after 30 mins by spectrophotometric analysis in presence of dithiothreitol; how it was run: as §1
Carboxypeptidase B [4] = target: T2, Carboxypeptidase B (Sus scrofa, UniProt P09955); test: Inhibition of pig pancreatic carboxypeptidase B using Hip-Arg as substrate incubated for 10 mins prior to substrate addition measured after 30 mins by spectrophotometric analysis
T2 sequence (P09955 whole entry): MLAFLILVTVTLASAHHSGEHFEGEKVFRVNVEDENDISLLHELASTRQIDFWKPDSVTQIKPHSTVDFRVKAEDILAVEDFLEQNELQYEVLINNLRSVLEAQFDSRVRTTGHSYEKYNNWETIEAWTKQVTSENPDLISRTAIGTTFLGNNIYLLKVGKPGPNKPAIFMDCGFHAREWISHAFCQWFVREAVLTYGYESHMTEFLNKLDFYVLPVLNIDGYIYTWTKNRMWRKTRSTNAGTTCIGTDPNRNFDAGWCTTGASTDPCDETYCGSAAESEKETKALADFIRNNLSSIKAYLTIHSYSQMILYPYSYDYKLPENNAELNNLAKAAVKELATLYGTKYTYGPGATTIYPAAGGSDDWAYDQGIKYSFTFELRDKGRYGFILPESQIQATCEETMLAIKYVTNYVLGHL

[5] = Selectivity ratio of IC50 for pig pancreatic carboxypeptidase B to IC50 for human activated TAFI
[6] = Inhibition of human carboxypeptidase N using Hip-Lys as substrate incubated for 10 mins prior to substrate addition measured after 30 mins by spectrophotometric analysis
How it was run: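 Human plasma CPN (50 U/L) preincubated with compound at 37 °C for 10 min, then Hip-Lys (3.2 mM stock) added in 0.1 M Tris-HCl pH 7.6 (±10 μM DTT) for 30 min at 37 °C. Stopped with PIPES/Tween 20 buffer; cyanuric acid colour read at 405 nm; IC50 from sigmoidal inhibition curves.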

Carboxypeptidase B [7] = target: T2, Carboxypeptidase B; test: Inhibition of pig pancreatic carboxypeptidase B using Hip-Arg as substrate incubated for 10 mins prior to substrate addition measured after 30 mins by spectrophotometric analysis in presence of dithiothreitol
How it was run: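 Porcine pancreatic CPB at 20 U/L preincubated with compounds for 10 min at 25 °C. Then Hip-Arg (3.2 mM stock) in 0.1 M Tris pH 7.6 with 10 μM DTT final, for 30 min at 25 °C. Stopped with PIPES/Tween 20, cyanuric acid colour, absorbance at 405 nm. IC50 from sigmoidal inhibition curves.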

[8] = target: T3, Carboxypeptidase B2 (Homo sapiens) (UniProt Q96IY4); test: Inhibition of human activated TAFI using Hip-Arg as substrate at 10 uM incubated for 10 mins prior to substrate addition measured after 30 mins by spectrophotometric analysis
T3 sequence (whole entry): T1 sequence (Q96IY4 whole entry)
How it was run: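 Plasma-purified human TAFI activated with thrombomodulin (25 °C, 3 min), then thrombin (25 °C, 30 min). TAFIa (20 U/L) preincubated with compound at 25 °C for 10 min. Hip-Arg substrate (3.2 mM stock) added in 0.1 M Tris-HCl pH 7.6 with or without 10 μM DTT, 30 min at 25 °C. Stopped with PIPES/Tween 20; cyanuric acid colour read at 405 nm; IC50 from sigmoidal curves.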

Homo sapiens = species on record: Homo sapiens; test: Selectivity ratio of IC50 for human carboxypeptidase N to IC50 for human activated TAFI

Row | Compound | IC50 [1] [µM] | IC50 (Carboxypeptidase B2 [2]) [µM] | IC50 (Carboxypeptidase B2 [3]) [nM] | IC50 (Carboxypeptidase B [4]) [µM] | Ratio IC50 [5] | IC50 [6] [µM] | IC50 (Carboxypeptidase B [7]) [µM] | inhibition [8] | Ratio IC50 (Homo sapiens)
1 | CCOC(=O)C(C[Se]C(=O)CC)Cc1cnc(N)c(Cl)c1 (stereo not given) | > 3800 | > 3800 | 2600 | > 3800 | 3 | > 3800 | 130 | – | –
2 | CCOC(=O)C(CCCCCN)C[Se]C(=O)CC (stereo not given) | 0.16 | 1.4 | 30 | 910 | – | 14 | 0.033 | – | –
3 | CC(C)[C@H](NC(=O)CCc1ccccc1)P(=O)(O)C[C@@H](CCCCCN)C(=O)O | – | 0.0055 | – | 0.0049 | – | 6.7 | – | – | –
4 | CCOC(=O)C(CCCCCN)CSC(C)=O (stereo not given) | – | 310 | – | 19 | – | > 3800 | – | – | –
5 | Nc1ncc(CC(C[Se][Se]CC(Cc2cnc(N)c(Cl)c2)C(=O)O)C(=O)O)cc1Cl (stereo not given) | > 3800 | 3.3 | 0.025 | 370 | 3 | > 3800 | 0.0015 | – | –
6 | O[C@@H](CS)[C@@H](O)CS | – | – | – | – | – | – | – | inactive | –
7 | NCCCCCC(CS)C(=O)O (stereo not given) | – | 0.034 | – | – | – | 1.4 | – | – | –
8 | Nc1ccc(CC(C[Se][Se]CC(Cc2ccc(N)nc2)C(=O)O)C(=O)O)cn1 (stereo not given) | 0.00029 | 0.2 | 0.0022 | 0.28 | 3 | 4.2 | 0.00019 | – | –
9 | CCOC(=O)C(C[Se]C(=O)CC)Cc1ccc(N)nc1 (stereo not given) | 1.7 | 180 | 890 | > 3800 | 3 | 15 | 2.5 | – | –
10 | NCCCCCC(C[Se]C(=O)CCCc1ccccc1)C(=O)O (stereo not given) | 0.016 | 1.6 | 4.1 | 1.5 | – | 6 | 0.0032 | – | –
11 | NCCCCCC(C[Se]C(=O)CCc1ccccc1)C(=O)O (stereo not given) | 0.014 | 2 | 5.3 | 1.4 | – | 1.7 | 0.0032 | – | –
12 | CC(=O)SCC(CCCCCN)C(=O)O (stereo not given) | – | 3.8 | – | 1.4 | – | 160 | – | – | 40
13 | NCCCCCC(C[Se][Se]CC(CCCCCN)C(=O)O)C(=O)O (stereo not given) | 0.0086 | > 3800 | 2 | 110 | – | > 3800 | 0.0011 | – | –
14 | CCC(=O)[Se]CC(CCCCCN)C(=O)O (stereo not given) | 0.018 | 0.76 | 1.1 | 1.9 | – | 2 | 0.0011 | – | –
15 | CCOC(=O)C(CS)CCCCCN (stereo not given) | – | 62 | – | 260 | – | 25 | – | – | 0.4
